ChEMBL document CHEMBL5647691, “CDKN2A/p16 Loss Implicates CDK4 as a Therapeutic Target in Imatinib-Resistant Dermatofibrosarcoma Protuberans” (Mol Cancer Ther, 2015)
The source made the active and inactive calls. The calls are words filed in the database; no cut-off is given here.

Tests used:
[1] = Antiproliferative activity against human Imatinib-resistant DFSP105 cells assessed as cell growth inhibition incubated for 48 hrs by BrdU cell proliferation assay; type: functional
Procedure, shortened: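 DFSP105 cells (IMDM, 15% FBS, passages 10-30) seeded at 2500/well; drug added in fresh medium 24 h after plating, 48 h exposure, BrdU added for final 24 h. Proliferation read by BrdU chemiluminescent ELISA; GI50 = 50% growth inhibition concentration.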

[2] = biological target: T1, Retinoblastoma-associated protein (Homo sapiens) (UniProt P06400); experiment: Inhibition of RB1 phosphorylation at S807 residue in human Imatinib-resistant DFSP105 cells at […] incubated for 24 hrs by Western blot analysis; type: cell-based; conditions: Imatinib-resistant DFSP105 cell
T1 sequence (whole entry): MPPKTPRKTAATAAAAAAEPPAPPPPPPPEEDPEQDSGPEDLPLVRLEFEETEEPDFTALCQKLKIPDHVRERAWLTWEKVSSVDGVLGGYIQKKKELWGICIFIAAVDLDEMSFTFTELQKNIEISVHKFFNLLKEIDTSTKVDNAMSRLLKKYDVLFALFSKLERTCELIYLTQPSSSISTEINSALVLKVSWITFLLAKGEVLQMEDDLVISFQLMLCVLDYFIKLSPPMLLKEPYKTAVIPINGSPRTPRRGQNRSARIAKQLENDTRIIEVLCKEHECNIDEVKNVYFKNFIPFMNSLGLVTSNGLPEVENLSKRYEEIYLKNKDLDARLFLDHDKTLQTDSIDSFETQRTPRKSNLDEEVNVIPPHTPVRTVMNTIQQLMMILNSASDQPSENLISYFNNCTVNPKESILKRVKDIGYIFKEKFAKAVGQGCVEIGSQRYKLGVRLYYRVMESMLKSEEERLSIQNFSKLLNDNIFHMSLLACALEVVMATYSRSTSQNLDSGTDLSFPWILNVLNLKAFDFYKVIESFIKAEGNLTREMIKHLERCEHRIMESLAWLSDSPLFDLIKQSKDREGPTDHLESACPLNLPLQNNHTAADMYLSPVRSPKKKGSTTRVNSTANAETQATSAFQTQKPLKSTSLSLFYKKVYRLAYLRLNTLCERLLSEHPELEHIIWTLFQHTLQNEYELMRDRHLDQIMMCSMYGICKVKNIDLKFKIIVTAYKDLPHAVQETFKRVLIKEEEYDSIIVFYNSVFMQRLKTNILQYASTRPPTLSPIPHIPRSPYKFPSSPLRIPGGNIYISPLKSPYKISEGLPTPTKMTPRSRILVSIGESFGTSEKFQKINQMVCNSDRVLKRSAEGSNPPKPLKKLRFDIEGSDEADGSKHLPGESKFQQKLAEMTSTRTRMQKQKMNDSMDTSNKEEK
Procedure, shortened: (§1)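 DFSP105 cells treated 24 h with CDK4/6 inhibitor over a dose series; whole-cell lysates cleared 14,000 rpm 30 min 4°C, protein by Bradford, then immunoblotting for phospho-RB1 and cyclin A.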

[3] = system: Imatinib-resistant DFSP105 cell; experiment: Antitumor activity against human Imatinib-resistant DFSP105 cells xenografted in athymic nude mouse assessed as decrease in RB1 phosphorylation at S795 residue in tumor at 150 mg/kg,po daily for 5 weeks by Western blot analysis; type: functional, organism-based
Procedure, shortened: (§2)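 Nude mice bearing s.c. DFSP105 xenografts (2 million cells in Matrigel, ~5 weeks to establish) dosed daily by gavage at 150 mg/kg in HCl/Cremophor EL/PEG 300/acetate pH 4.6 vehicle for 5 weeks; tumor lysates (homogenized in ice-cold buffer with protease inhibitors) immunoblotted for phospho-RB1.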

[4] = biological target: T1, Retinoblastoma-associated protein (Homo sapiens); experiment: Inhibition of RB1 phosphorylation at S795 residue in human Imatinib-resistant DFSP105 cells at […] incubated for 24 hrs by Western blot analysis; type: cell-based; conditions: Imatinib-resistant DFSP105 cell; procedure, shortened: as §1
[5] = system: Imatinib-resistant DFSP105 cell; experiment: Antitumor activity against human Imatinib-resistant DFSP105 cells xenografted in athymic nude mouse assessed as decrease in RB1 phosphorylation at S807 residue in tumor at 150 mg/kg,po daily for 5 weeks by Western blot analysis; type: functional, organism-based; procedure, shortened: as §2
[6] = biological target: T1, Retinoblastoma-associated protein (Homo sapiens); experiment: Inhibition of RB1 phosphorylation at S811 residue in human Imatinib-resistant DFSP105 cells at […] incubated for 24 hrs by Western blot analysis; type: cell-based; conditions: Imatinib-resistant DFSP105 cell; procedure, shortened: as §1
[7] = system: Imatinib-resistant DFSP105 cell; experiment: Antiproliferative activity against human Imatinib-resistant DFSP105 cells assessed as decrease in Cyclin A expression at […] incubated for 24 hrs by Western blot analysis; type: functional, cell-based; procedure, shortened: as §1
[8] = system: Imatinib-resistant DFSP105 cell; experiment: Antitumor activity against human Imatinib-resistant DFSP105 cells xenografted in athymic nude mouse assessed as tumor growth inhibition by measuring tumor size at 150 mg/kg,po daily for 5 weeks; type: functional, organism-based
Procedure, shortened: (§3)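 S.c. DFSP105 xenografts (2 million cells in Matrigel) in athymic nude mice, treated after ~5 weeks establishment with daily gavage: imatinib 75 mg/kg in water or PD-0332991 150 mg/kg in HCl/Cremophor EL/PEG 300/acetate pH 4.6 vehicle, versus untreated, for 5 weeks. Tumor volume and body weight monitored weekly; mean ± SE.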

[9] = Toxicity in athymic nude mouse xenografted with human Imatinib-resistant DFSP105 cells assessed as body weight loss at 150 mg/kg,po daily for 5 weeks; type: organism-based; conditions: in vivo, 840 h; procedure, shortened: as §3
[10] = system: Imatinib-resistant DFSP105 cell; experiment: Antitumor activity against human Imatinib-resistant DFSP105 cells xenografted in athymic nude mouse assessed as tumor cell density at 150 mg/kg,po daily for 5 weeks by immunohistochemistry analysis; type: functional, organism-based
Procedure, shortened: (§4)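 Athymic nude mice given 2 million DFSP105 cells s.c. in Matrigel; after ~5 weeks tumor establishment, daily gavage (imatinib 75 mg/kg in water; PD-0332991 150 mg/kg in HCl/Cremophor EL/PEG 300/acetate pH 4.6 vehicle) for 5 weeks. BrdU i.p. 2 h before CO2 euthanasia; resected tumors examined histologically for cell density and BrdU-positive nuclei.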

[11] = Toxicity in athymic nude mouse xenografted with human Imatinib-resistant DFSP105 cells assessed as body weight loss at 75 mg/kg,po daily for 5 weeks; type: organism-based; conditions: in vivo, 840 h; procedure, shortened: as §3
[12] = system: Imatinib-resistant DFSP105 cell; experiment: Antitumor activity against human Imatinib-resistant DFSP105 cells xenografted in athymic nude mouse assessed as tumor growth inhibition by measuring tumor size at 75 mg/kg,po daily for 5 weeks; type: functional, organism-based; procedure, shortened: as §3
[13] = biological target: Platelet-derived growth factor receptor beta (Homo sapiens) (UniProt P09619); conditions: Imatinib-resistant DFSP105 cell, dose 500.0 nM
[14] = system: Imatinib-resistant DFSP105 cell; experiment: Antitumor activity against human Imatinib-resistant DFSP105 cells xenografted in athymic nude mouse assessed as tumor cell density at 75 mg/kg,po daily for 5 weeks by immunohistochemistry analysis; type: functional, organism-based; procedure, shortened: as §4

Chain of Platelet-derived growth factor receptor beta (Homo sapiens) (P09619 whole entry): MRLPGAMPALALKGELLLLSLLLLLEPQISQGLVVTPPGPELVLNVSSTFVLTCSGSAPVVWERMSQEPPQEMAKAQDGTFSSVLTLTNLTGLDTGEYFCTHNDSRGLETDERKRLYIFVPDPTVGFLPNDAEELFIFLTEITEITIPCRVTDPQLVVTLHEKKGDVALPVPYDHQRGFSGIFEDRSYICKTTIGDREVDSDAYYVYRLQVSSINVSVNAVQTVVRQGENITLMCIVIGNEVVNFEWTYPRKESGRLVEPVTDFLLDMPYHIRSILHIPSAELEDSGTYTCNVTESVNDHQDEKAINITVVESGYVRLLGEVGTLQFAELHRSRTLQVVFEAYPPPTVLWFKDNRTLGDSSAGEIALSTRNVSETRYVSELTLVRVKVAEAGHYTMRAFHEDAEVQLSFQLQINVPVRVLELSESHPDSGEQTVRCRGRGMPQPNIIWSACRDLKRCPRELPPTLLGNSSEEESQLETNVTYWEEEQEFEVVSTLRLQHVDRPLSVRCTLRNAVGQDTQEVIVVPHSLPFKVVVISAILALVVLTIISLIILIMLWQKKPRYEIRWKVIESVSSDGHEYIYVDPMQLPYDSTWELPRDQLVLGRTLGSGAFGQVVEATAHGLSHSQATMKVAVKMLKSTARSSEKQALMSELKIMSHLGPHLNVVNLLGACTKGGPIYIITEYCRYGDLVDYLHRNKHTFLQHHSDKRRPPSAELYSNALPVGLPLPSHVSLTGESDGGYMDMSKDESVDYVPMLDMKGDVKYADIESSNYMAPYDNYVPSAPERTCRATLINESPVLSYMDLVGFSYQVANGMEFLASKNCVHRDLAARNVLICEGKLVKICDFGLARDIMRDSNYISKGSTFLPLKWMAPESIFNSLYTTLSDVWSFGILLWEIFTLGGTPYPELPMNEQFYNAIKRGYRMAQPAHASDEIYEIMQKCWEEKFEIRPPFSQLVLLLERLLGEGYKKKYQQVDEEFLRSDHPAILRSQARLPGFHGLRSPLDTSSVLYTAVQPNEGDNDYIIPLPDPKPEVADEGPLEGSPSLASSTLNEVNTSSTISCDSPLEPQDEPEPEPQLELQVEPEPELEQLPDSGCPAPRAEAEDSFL

Row | Compound | inhibition [2] | inhibition [4] | inhibition [6] | inhibition [13] | GI50 [1] | Activity [7] | also measured
1 | CS(=O)(=O)N1CCN(Cc2cc3nc(-c4cccc5[nH]ncc45)nc(N4CCOCC4)c3s2)CC1 [PICTILISIB] | – | – | – | – | 1900 nM | – | –
2 | Cc1ccc(NC(=O)c2ccc(CN3CCN(C)CC3)cc2)cc1Nc1nccc(-c2cccnc2)n1 [IMATINIB] | – | – | – | Active | > 5000 nM | – | Activity [11]: Non-Toxic; Activity [12]: inactive; Activity [14]: inactive
3 | CO[C@H]1C[C@@H]2CC[C@@H](C)[C@@](O)(O2)C(=O)C(=O)N2CCCC[C@H]2C(=O)O[C@H]([C@H](C)C[C@@H]2CC[C@@H](OCCO)[C@H](OC)C2)CC(=O)[C@H](C)/C=C(\C)[C@@H](O)[C@@H](OC)C(=O)[C@H](C)C[C@H](C)/C=C/C=C/C=C/1C [EVEROLIMUS] | – | – | – | – | 5 nM | – | –
4 | CN(C)C(=O)c1cc2cnc(Nc3ccc(N4CCNCC4)cn3)nc2n1C1CCCC1 [RIBOCICLIB] | Active | Active | Active | – | 276 nM | Active | –

The next lines start with results.

Row | inhibition [2] | inhibition [4] | inhibition [6] | inhibition [13] | Compound | GI50 [1] | Activity [7] | also measured
5 | Active | Active | Active | – | CC(=O)c1c(C)c2cnc(Nc3ccc(N4CCNCC4)cn3)nc2n(C2CCCC2)c1=O [PALBOCICLIB] | 160 nM | Active | Activity [3]: Active; Activity [5]: Active; Activity [8]: Active; Activity [9]: Non-Toxic; Activity [10]: inactive
6 | – | – | – | Active | CCN(CC)CCNC(=O)c1c(C)[nH]c(/C=C2\C(=O)Nc3ccc(F)cc32)c1C [SUNITINIB] | > 5000 nM | – | –
